≈ marks a conversion by molar mass, not a printed value. Calls of active or inactive are those of the source. The rule behind the calls is not given here.
Assays:
Staphylococcus aureus [1] = assay: Antibacterial activity against methicillin-resistant Staphylococcus aureus after 48 hrs by broth microtube dilution method; format: functional
Bacillus subtilis = assay: Antibacterial activity against Bacillus subtilis 769 after 12 to 14 hrs by double dilution method; format: functional
Staphylococcus aureus [2] = assay: Antibacterial activity against methicillin-resistant Staphylococcus aureus ATCC 43300 after 12 to 14 hrs by double dilution method; format: functional
Summary of the method: (§1)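 Broth double-dilution MIC per NCCLS. Bacteria at 1×10^6 CFU/mL in Luria-Bertani medium. Compounds dissolved in DMSO as stock, then diluted in medium to 200, 100, 50, 25, 12.5, 6.25 and 3.125 nmol/mL (DMSO <0.5%); some also tested at 256–1 µg/mL. Incubated at 37 °C for 12–14 h. MIC read as lowest concentration giving visible growth inhibition.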

Staphylococcus aureus [3] = assay: Antibacterial activity against Staphylococcus aureus CGMCC 1.8721 after 12 to 14 hrs by double dilution method; format: functional
[4] = Thermal stability of the compound at 2 ug/ml at 65 degC after 6 hrs by UHPLC-ESI-MS/MS analysis; format: physicochemical
Summary of the method: (§2)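 Sample held at 25 °C 0 h, 37 °C 6 h or 65 °C 6 h, then 5 µL injected on UHPLC coupled to ESI-QTOF MS/MS at 0.4 mL/min; sample 2 µg/mL with mobile phase A 10% acetonitrile (ampicillin sodium) or 1 µg/mL with 35% acetonitrile (test compound); residual parent compound monitored.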

Ralstonia solanacearum [5] = assay: Antibacterial activity against Ralstonia solanacearum CGMCC 1.12711 measured after 12 to 14 hrs by double dilution method; format: functional; summary of the method: as §1
[6] = Thermal stability of the compound at 2 ug/ml at 37 degC after 6 hrs by UHPLC-ESI-MS/MS analysis; format: physicochemical; summary of the method: as §2
Bacillus cereus = assay: Antibacterial activity against Bacillus cereus CGMCC 1.1846 after 12 to 14 hrs by double dilution method; format: functional
Escherichia coli = assay: Antibacterial activity against Escherichia coli CGMCC 1.1636 after 12 to 14 hrs by double dilution method; format: functional
[7] = Cytotoxicity against human L02 cells assessed as cell viability at 8 ug/ml by MTT assay; format: cell-based; settings: read-out: Activity
Summary of the method: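 MTT viability assay on normal cells (MARC 145 monkey kidney, L02 human hepatocyte) exposed to 8 µg/mL; MTT in PBS then 4 h at 37 °C, 5% CO2; formazan dissolved in DMSO with 15 min shaking; absorbance at 540 nm; viability = treated/untreated absorbance × 100%.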

[8] = Cytotoxicity against […] MARC145 cells assessed as cell viability at 8 ug/ml by MTT assay; format: cell-based; settings: chlorocebus aethiops, read-out: Activity
[9] = Thermal stability of the compound at 1 ug/ml at 37 degC after 6 hrs by UHPLC-ESI-MS/MS analysis; format: physicochemical; summary of the method: as §2
[10] = Thermal stability of the compound at 1 ug/ml at 65 degC after 6 hrs by UHPLC-ESI-MS/MS analysis; format: physicochemical; summary of the method: as §2
Ralstonia solanacearum [11] = assay: Bactericidal activity against Ralstonia solanacearum CGMCC 1.12711 assessed as cell shrinkage at 0.5 MIC after 1 hr by scanning electron microscopy analysis; format: functional, organism-based
Staphylococcus aureus [12] = assay: Bactericidal activity against methicillin-resistant Staphylococcus aureus ATCC 43300 assessed as cell wall disintegration at 0.5 MIC after 1 hr by scanning electron microscopy analysis; format: functional, organism-based
Ralstonia solanacearum [13] = assay: Bactericidal activity against Ralstonia solanacearum CGMCC 1.12711 assessed as cell wall disintegration at 0.5 MIC after 1 hr by scanning electron microscopy analysis; format: functional, organism-based
Staphylococcus aureus [14] = assay: Bactericidal activity against methicillin-resistant Staphylococcus aureus ATCC 43300 assessed as cell shrinkage at 0.5 MIC after 1 hr by scanning electron microscopy analysis; format: functional, organism-based
Ralstonia solanacearum [15] = assay: Protection against Ralstonia solanacearum-induced infection in eggplant leaf at 8 ug/ml after 3 days relative to control; format: functional
Staphylococcus aureus [16] = assay: Antibacterial activity against Staphylococcus aureus after 18 hrs; format: functional
Staphylococcus aureus [17] = assay: Antibacterial activity against multidrug-resistant Staphylococcus aureus XU212 after 24 hrs; format: functional; settings: XU212, 24 h
Staphylococcus aureus [18] = assay: Antibacterial activity against multidrug-resistant Staphylococcus aureus 1199B after 24 hrs; format: functional
Staphylococcus aureus [19] = assay: Antibacterial activity against methicillin-resistant Staphylococcus aureus EMRSA15 after 24 hrs; format: functional; settings: EMRSA15, 24 h

Compound	MIC (Bacillus subtilis)	MIC (Staphylococcus aureus [2])	MIC (Staphylococcus aureus [3])	MIC (Ralstonia solanacearum [5])	MIC (Bacillus cereus)	MIC (Escherichia coli)	other results
Cc1ccc2[nH]c3c[n+](C)ccc3c2c1.[I-]	–	–	–	–	–	–	MIC (Staphylococcus aureus [1]): 4 µg/mL
CC1(C)S[C@@H]2[C@H](NC(=O)[C@H](N)c3ccccc3)C(=O)N2[C@H]1C(=O)[O-].[Na+] [AMPICILLIN SODIUM]	1.56 µM	50 µM	3.12 µM	3.12 µM	200 µM	3.12 µM	Stability [4]: Unstable; Stability [6]: Unstable
COc1ccc2[nH]c3c(-c4ccc5c(c4)OCO5)[n+](Cc4ccc(C)cc4)ccc3c2c1	25 µM	25 µM	25 µM	25 µM	50 µM	200 µM	viability at 8 ug/ml [7]: 82.2%; viability at 8 ug/ml [8]: 98.5%
COc1ccc2[nH]c3c(-c4ccco4)[n+](Cc4ccc(C(F)(F)F)cc4)ccc3c2c1	25 µM	25 µM	25 µM	25 µM	50 µM	50 µM	viability at 8 ug/ml [7]: 74.3%; viability at 8 ug/ml [8]: 88.5%
COc1ccc2[nH]c3c(-c4ccc5c(c4)OCO5)[n+](Cc4ccc(C(F)(F)F)cc4)ccc3c2c1.[Br-]	25 µM	12.5 µM	25 µM	25 µM	25 µM	50 µM	Stability [9]: Stable; Stability [10]: Stable; Activity (Ralstonia solanacearum [11]): Active; Activity (Staphylococcus aureus [12]): Active; Activity (Ralstonia solanacearum [13]): Active; Activity (Staphylococcus aureus [14]): Active; Activity (Ralstonia solanacearum [15]): 81.3%; viability at 8 ug/ml [7]: 84.6%; viability at 8 ug/ml [8]: 103%
FC(F)(F)c1ccc(C[n+]2ccc3c([nH]c4ccccc43)c2-c2ccc3c(c2)OCO3)cc1	25 µM	25 µM	25 µM	25 µM	50 µM	100 µM	viability at 8 ug/ml [7]: 85.7%; viability at 8 ug/ml [8]: 96.3%
COC(=O)c1ccc(-c2c3[nH]c4ccc(OC)cc4c3cc[n+]2Cc2ccc(C(F)(F)F)cc2)cc1	25 µM	25 µM	25 µM	25 µM	25 µM	200 µM	viability at 8 ug/ml [7]: 71.6%; viability at 8 ug/ml [8]: 93.2%
FC(F)(F)c1ccc(C[n+]2ccc3c([nH]c4ccccc43)c2-c2ccco2)cc1	25 µM	25 µM	25 µM	25 µM	50 µM	50 µM	viability at 8 ug/ml [7]: 76.2%; viability at 8 ug/ml [8]: 87.1%
COC(=O)c1ccc(-c2c3[nH]c4ccc(OC)cc4c3cc[n+]2Cc2ccc(Br)cc2)cc1	25 µM	37.5 µM	25 µM	25 µM	37.5 µM	–	viability at 8 ug/ml [7]: 73.5%; viability at 8 ug/ml [8]: 94.8%
c1coc(-c2nccc3c2[nH]c2ccccc23)c1	> 200 µM	> 200 µM	> 200 µM	> 200 µM	> 200 µM	> 200 µM	–
C[C@@H]1O[C@@H]1P(=O)(O)O [PHOSPHOMYCIN DISODIUM]	12.5 µM	50 µM	100 µM	50 µM	25 µM	6.25 µM	–
COC(=O)c1ccc(-c2c3[nH]c4ccc(OC)cc4c3cc[n+]2Cc2ccc(C)cc2)cc1	50 µM	100 µM	50 µM	50 µM	50 µM	> 200 µM	–
Cc1nccc2c1[nH]c1ccccc12 [HARMAN]	–	–	–	–	–	–	MIC (Staphylococcus aureus [16]): 1000 µg/mL (≈ 5490 µM)
CO/N=C(\C(=O)N[C@@H]1C(=O)N2C(C(=O)O)=C(COC(C)=O)CS[C@H]12)c1csc(N)n1 [CEFOTAXIME SODIUM]	3.12 µM	25 µM	1.56 µM	3.12 µM	25 µM	1.56 µM	–
O=c1ccc2nccc3c4ccccc4n1c23 [CANTHIN-6-ONE]	–	–	–	–	–	–	MIC (Staphylococcus aureus [17]): 8 to 64 µg/mL (≈ 36.3 to 291 µM); MIC (Staphylococcus aureus [18]): 8 to 64 µg/mL (≈ 36.3 to 291 µM); MIC (Staphylococcus aureus [19]): 8 to 64 µg/mL (≈ 36.3 to 291 µM)
COc1ccc2[nH]c3c(-c4ccco4)[n+](Cc4ccccc4)ccc3c2c1	50 µM	100 µM	100 µM	100 µM	200 µM	> 200 µM	–
COc1ccc2[nH]c3c(-c4ccccn4)[n+](Cc4ccc(C)cc4)ccc3c2c1	100 µM	100 µM	100 µM	100 µM	200 µM	> 200 µM	–
COc1ccc2[nH]c3c(-c4ccccn4)[n+](Cc4ccccc4)ccc3c2c1	> 200 µM	> 200 µM	> 200 µM	> 200 µM	> 200 µM	> 200 µM	–
Cc1ccc(C[n+]2ccc3c([nH]c4ccccc43)c2-c2ccco2)cc1	25 µM	50 µM	50 µM	25 µM	100 µM	100 µM	–
COc1ccc2[nH]c3c(-c4ccccn4)[n+](Cc4ccc(C(F)(F)F)cc4)ccc3c2c1	100 µM	100 µM	100 µM	100 µM	200 µM	> 200 µM	–
COc1ccc2[nH]c3c(-c4ccco4)[n+](Cc4ccc(C)cc4)ccc3c2c1	25 µM	50 µM	50 µM	25 µM	100 µM	100 µM	–
COc1ccc2[nH]c3c(-c4ccc5c(c4)OCO5)nccc3c2c1	> 200 µM	200 µM (≈ 63.7 µg/mL)	200 µM (≈ 63.7 µg/mL)	> 200 µM	> 200 µM	> 200 µM	–
c1ccc(C[n+]2ccc3c([nH]c4ccccc43)c2-c2ccc3c(c2)OCO3)cc1	50 µM	100 µM	100 µM	100 µM	100 µM	> 200 µM	–
COC(=O)c1ccc(-c2c3[nH]c4ccccc4c3cc[n+]2Cc2ccc(C(F)(F)F)cc2)cc1	50 µM	50 µM	50 µM	50 µM	100 µM	200 µM	–
Cc1ccc(C[n+]2ccc3c([nH]c4ccccc43)c2-c2ccc3c(c2)OCO3)cc1	25 µM	50 µM	50 µM	50 µM	100 µM	> 200 µM	–
COc1ccc2[nH]c3c(-c4ccc5c(c4)OCO5)[n+](Cc4ccccc4)ccc3c2c1	50 µM	50 µM	100 µM	50 µM	200 µM	> 200 µM	–
c1ccc2c(c1)[nH]c1c(-c3ccc4c(c3)OCO4)nccc12	> 200 µM	> 200 µM	> 200 µM	> 200 µM	> 200 µM	> 200 µM	–
COC(=O)c1ccc(-c2nccc3c2[nH]c2ccc(OC)cc23)cc1	> 200 µM	> 200 µM	> 200 µM	> 200 µM	> 200 µM	> 200 µM	–

Source: ChEMBL document CHEMBL4325839, “Design, synthesis and biological evaluations of quaternization harman analogues as potential antibacterial agents” (Eur J Med Chem, 2018)
